Reference: ChEMBL document CHEMBL1121364, “Nucleoside conjugates as potential antitumor agents. 3. Synthesis and antitumor activity of 1-(beta-D-arabinofuranosyl)cytosine conjugates of corticosteroids” (1980)

What was measured:
L1210 [1] = assay: Antitumor activity in the mice with intraperitoneal implanted L1210 lymphoid leukemia at the dose of 75 mg/kg/day x 5 was determined as mean survival of treated group compared to untreated; 28.5/9.5; assay type: functional, Mus musculus
L1210 [2] = assay: Antitumor activity in the mice with intraperitoneal implanted L1210 lymphoid leukemia at the dose of 25 mg/kg/day x 5 was determined as mean survival of treated group compared to untreated; 18/9.5; assay type: functional, Mus musculus
Procedure, shortened: (§1)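 C3D2F1/J female mice (C3H/HeJ female × DBA/2J male), groups of six to eight, average weight 25 g. Inoculated ip with 1 × 10^6 L1210 ascites cells taken from DBA/2Ha donor mice bearing 3-5 day old tumors. Compounds were dissolved in 0.154 N NaOH, neutralized with 0.154 N HCl (final 0.9% NaCl), and given ip daily for 5 days from 24 h post-implant. Median survival T/C; ILS = (T/C − 1) × 100; 30-day survivors counted.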

L1210 [3] = assay: Antitumor activity in the mice with intraperitoneal implanted L1210 lymphoid leukemia at the dose of 50 mg/kg/day x 5 was determined as mean survival of treated group compared to untreated; 20.5/8.5; assay type: functional, Mus musculus
L1210 [4] = assay: Antitumor activity in the mice with intraperitoneal implanted L1210 lymphoid leukemia at the dose 100 mg/kg/day x 5 was determined as percentage increase in the life span as compared with control tumor bearers; assay type: functional; details: Mus musculus, L1210, ip
Procedure, shortened: (§2)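 Female C3D2F1/J mice (C3H/HeJ × DBA/2J), groups of six to eight, average weight 25 g. Each mouse got 1 × 10^6 L1210 ascites cells ip, taken from DBA/2Ha donor mice bearing 3-5 day tumors. Compound was dissolved in 0.154 N NaOH and neutralized with 0.154 N HCl (final 0.9% NaCl). Dosed ip daily ×5, starting 24 h after implant. Recorded body weight change on day 8, survival range, median survival and 30-day survivors. ILS = (T/C − 1) × 100.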

L1210 [5] = assay: Antitumor activity in mice with intraperitoneal implanted L1210 lymphoid leukemia at the dose 75 mg/kg/day x 5 was determined as weight change (g/mouse) on 8th day; assay type: functional
Procedure, shortened: (§3)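 C3D2F1/J female mice (C3H/HeJ × DBA/2J), groups of six to eight, average 25 g, inoculated ip with 1 × 10^6 L1210 ascites cells taken from DBA/2Ha donor mice carrying 3-5 day tumors. Compound dissolved in 0.154 N NaOH, then neutralized with 0.154 N HCl to give 0.9% NaCl. Given ip daily for 5 consecutive days starting 24 h after implantation. Body weight change per mouse recorded on day 8.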

L1210 [6] = assay: In Vitro evaluation for the antiproliferative activity by observing the growth inhibition of L1210 lymphoid leukemia cells in culture at 72 hour; assay type: functional, Mus musculus
Procedure, shortened: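 Growth of L1210 lymphoid leukemia cells in culture measured by Trypan blue exclusion of viable cells after 72 h of drug exposure. ED50 is the concentration giving 50% growth inhibition. In some runs the compound was first preincubated in medium at 37 °C for 24 or 48 h before the assay.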

L1210 [7] = assay: Antitumor activity in mice with intraperitoneal implanted L1210 lymphoid leukemia at the dose 100 mg/kg/day x 5 was determined as weight change (g/mouse) on 8th day; assay type: functional; procedure, shortened: as §3
L1210 [8] = assay: Antitumor activity in mice with intraperitoneal implanted L1210 lymphoid leukemia at the dose 25 mg/kg/day x 5 was determined as weight change (g/mouse) on 8th day; assay type: functional; procedure, shortened: as §3
L1210 [9] = assay: Antitumor activity in mice with intraperitoneal implanted L1210 lymphoid leukemia at the dose 50 mg/kg/day x 5 was determined as weight change (g/mouse) on 8th day; assay type: functional; procedure, shortened: as §3
L1210 [10] = assay: Antitumor activity in the mice with intraperitoneal implanted L1210 lymphoid leukemia at the dose 100 mg/kg/day x 5 was determined and number of animals survived on 30 th day were reported; 0/6; assay type: functional, Mus musculus; procedure, shortened: as §2
L1210 [11] = assay: Antitumor activity in the mice with intraperitoneal implanted L1210 lymphoid leukemia at the dose 18.7 and 26.6 mg/kg/day x 5 was determined and number of animals survived on 30 th day were reported; 0/8; assay type: functional, Mus musculus; procedure, shortened: as §2
L1210 [12] = assay: Antitumor activity in the mice with intraperitoneal implanted L1210 lymphoid leukemia at the dose 25 mg/kg/day x 5 was determined and number of animals survived on 30 th day were reported; 0/8; assay type: functional, Mus musculus; procedure, shortened: as §2
L1210 [13] = assay: Antitumor activity in the mice with intraperitoneal implanted L1210 lymphoid leukemia at the dose 50 mg/kg/day x 5 was determined as Survival time in days; Range is 14-23 days; assay type: functional, Mus musculus; procedure, shortened: as §2
L1210 [14] = assay: Antitumor activity in the mice with intraperitoneal implanted L1210 lymphoid leukemia at the dose 50 mg/kg/day x 5 was determined and number of animals survived on 30 th day were reported; 0/8; assay type: functional, Mus musculus; procedure, shortened: as §2
L1210 [15] = assay: Antitumor activity in the mice with intraperitoneal implanted L1210 lymphoid leukemia at the dose 75 mg/kg/day x 5 was determined and number of animals survived on 30 th day were reported; 3/8; assay type: functional, Mus musculus; procedure, shortened: as §1
L1210 [16] = assay: Antitumor activity in the mice with intraperitoneal implanted L1210 lymphoid leukemia at the dose 50 mg/kg/day x 5 was determined as percentage increase in the life span as compared with control tumor bearers; assay type: functional; details: Mus musculus, L1210, ip; procedure, shortened: as §1
L1210 [17] = assay: Antitumor activity in the mice with intraperitoneal implanted L1210 lymphoid leukemia at the dose 75 mg/kg/day x 5 was determined as percentage increase in the life span as compared with control tumor bearers; assay type: functional; details: Mus musculus, L1210, ip; procedure, shortened: as §1
L1210 [18] = assay: Antitumor activity in the mice with intraperitoneal implanted L1210 lymphoid leukemia at the dose 9.2 and 13.2 mg/kg/day x 5 was determined as percentage increase in the life span as compared with control tumor bearers; assay type: functional, Mus musculus; procedure, shortened: as §1
L1210 [19] = assay: Antitumor activity in the mice with intraperitoneal implanted L1210 lymphoid leukemia at the dose 100 mg/kg/day x 5 was determined as Survival time in days; Range is 10-16 days; assay type: functional, Mus musculus; procedure, shortened: as §2
L1210 [20] = assay: Antitumor activity in the mice with intraperitoneal implanted L1210 lymphoid leukemia at the dose 75 mg/kg/day x 5 was determined as Survival time in days; Range is 18-37 days; assay type: functional, Mus musculus; procedure, shortened: as §1
L1210 [21] = assay: Antitumor activity in the mice with intraperitoneal implanted L1210 lymphoid leukemia at the dose 9.2 and 13.2 mg/kg/day x 5 was determined as Survival time in days; Range is 13-24 days; assay type: functional, Mus musculus; procedure, shortened: as §1
L1210 [22] = assay: Antitumor activity in the mice with intraperitoneal implanted L1210 lymphoid leukemia at the dose 25 mg/kg/day x 5 was determined as Survival time in days; Range is 14-27 days; assay type: functional, Mus musculus; procedure, shortened: as §2
L1210 [23] = assay: Antitumor activity in the mice with intraperitoneal implanted L1210 lymphoid leukemia at the dose 18.7 and 26.6 mg/kg/day x 5 was determined as percentage increase in the life span as compared with control tumor bearers; assay type: functional, Mus musculus; procedure, shortened: as §2
L1210 [24] = assay: Antitumor activity in the mice with intraperitoneal implanted L1210 lymphoid leukemia at the dose 25 mg/kg/day x 5 was determined as percentage increase in the life span as compared with control tumor bearers; assay type: functional; details: Mus musculus, L1210, ip; procedure, shortened: as §2
L1210 [25] = assay: Antitumor activity in the mice with intraperitoneal implanted L1210 lymphoid leukemia at the dose 9.2 and 13.2 mg/kg/day x 5 was determined and number of animals survived on 30 th day were reported; 0/6; assay type: functional, Mus musculus; procedure, shortened: as §1
L1210 [26] = assay: Antitumor activity in the mice with intraperitoneal implanted L1210 lymphoid leukemia at the dose of 100 mg/kg/day x 5 was determined as median survival of treated group compared to untreated; 16/11

C[C@]12CCC(=O)C=C1CC[C@@H]1[C@@H]2CC[C@@]2(C)[C@H]1CC[C@]2(O)C(=O)COP(=O)(O)OC[C@H]1O[C@@H](n2ccc(N)nc2=O)[C@@H](O)[C@@H]1O
T/C (L1210 [1]): 28.5 | T/C (L1210 [2]): 18 | T/C (L1210 [3]): 20.5 | ILS at 100 mg/kg/day (L1210 [4]): 46% | Weight change (L1210 [5]): 0.46 g mouse-1 | ED 50 (L1210 [6]): 80 nM | Weight change (L1210 [7]): -3.82 g mouse-1 | Weight change (L1210 [8]): 1.55 g mouse-1 | Weight change (L1210 [9]): -2.5 g mouse-1 | Survivors (L1210 [10]): 0 | Survivors (L1210 [11]): 0 | Survivors (L1210 [12]): 0 | Survival time (L1210 [13]): 14 days | Survivors (L1210 [14]): 0 | Survivors (L1210 [15]): 3 | ILS at 50 mg/kg/day (L1210 [16]): 141% | ILS at 75 mg/kg/day (L1210 [17]): 200% | ILS (L1210 [18]): 59% | Survival time (L1210 [19]): 10 days | Survival time (L1210 [20]): 18 days | Survival time (L1210 [21]): 13 days | Survival time (L1210 [22]): 14 days | ILS (L1210 [23]): 77% | ILS at 25 mg/kg/day (L1210 [24]): 90% | Survivors (L1210 [25]): 0 | T/C (L1210 [26]): 16
